ChEMBL document CHEMBL1131468, “Rigid phencyclidine analogues. Binding to the phencyclidine and sigma 1 receptors” (J Med Chem, 1998)

What was measured:
[1] = target: Sigma non-opioid intracellular receptor 1 (Rattus norvegicus, UniProt Q9R0C9); experiment: Inhibition of [3H]NANM binding to sigma receptor obtained from tissue homogenate preparation of fresh whole rat brain minus cerebellum; assay type: tissue-based
Outline: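 Radioligand displacement in homogenate of fresh whole rat brain minus cerebellum. The PCP site was labelled with [3H]TCP and the sigma site with [3H]NANM. IC50 values were read from inhibition curves and converted to Ki with the Cheng-Prusoff equation. Experiments were run in triplicate and reported as mean ± standard deviation of three experiments.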

[2] = Inhibition of [3H]-TCP binding to PCP receptor obtained from tissue homogenate preparation of fresh whole rat brain minus cerebellum

Sigma non-opioid intracellular receptor 1, sequence (Q9R0C9 whole entry): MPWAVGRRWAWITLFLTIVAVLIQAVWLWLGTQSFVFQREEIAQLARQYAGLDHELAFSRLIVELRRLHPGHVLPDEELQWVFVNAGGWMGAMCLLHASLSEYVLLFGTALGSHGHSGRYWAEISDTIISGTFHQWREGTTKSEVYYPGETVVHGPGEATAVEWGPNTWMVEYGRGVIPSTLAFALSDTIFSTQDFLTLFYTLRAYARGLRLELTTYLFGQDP

Compound	IC50 [1]	IC50 [2]
c1ccc2c(c1)C1CCCCC21N1CCCCC1 (stereo not given)	330 nM	
c1ccc2c(c1)C1CCC2(N2CCCCC2)CC1	319 nM	
O=C(OCCN1CCOCC1)C1(c2ccccc2)CCCCC1	44 nM	
c1ccc2c(c1)C1CCC2(N2CCCCC2)C1 (stereo not given)	365 nM	
c1ccc(C2(N3CCCCC3)CCCCC2)cc1 [PHENCYCLIDINE]		91 nM
